Activity calls are given as the source filed them. The calls are words filed in the database; no cut-off is given here.
Legend:
MOLT-4 [1] = experiment: Cytotoxicity against human ASNase-resistant MOLT4 cells assessed as cell viability at 0.06 mM after 48 hrs by MTS assay in absence of ASNase; format: functional, cell-based
Summary of the method: (§1)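 MOLT-4R cells grown in RPMI 1640 with 10% heat-inactivated FBS and penicillin-streptomycin at 37°C under 5% CO2. Cells were exposed to 10-1000 µM inhibitor, with or without 1 U/mL ASNase, for 48 h. Read-out was MTS at 490 nm, as titer relative to untreated cells at t=0; mean ± SD of triplicates.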

[2] = molecular target: T1, Asparagine synthetase [glutamine-hydrolyzing] (Homo sapiens, UniProt P08243); experiment: Inhibition of human recombinant ASNS expressed in Sf9 cells assessed as initial inhibition constant for glutamine dependent production of inorganic pyrophosphate by spectrophotometry analysis
T1 sequence (P08243 whole entry): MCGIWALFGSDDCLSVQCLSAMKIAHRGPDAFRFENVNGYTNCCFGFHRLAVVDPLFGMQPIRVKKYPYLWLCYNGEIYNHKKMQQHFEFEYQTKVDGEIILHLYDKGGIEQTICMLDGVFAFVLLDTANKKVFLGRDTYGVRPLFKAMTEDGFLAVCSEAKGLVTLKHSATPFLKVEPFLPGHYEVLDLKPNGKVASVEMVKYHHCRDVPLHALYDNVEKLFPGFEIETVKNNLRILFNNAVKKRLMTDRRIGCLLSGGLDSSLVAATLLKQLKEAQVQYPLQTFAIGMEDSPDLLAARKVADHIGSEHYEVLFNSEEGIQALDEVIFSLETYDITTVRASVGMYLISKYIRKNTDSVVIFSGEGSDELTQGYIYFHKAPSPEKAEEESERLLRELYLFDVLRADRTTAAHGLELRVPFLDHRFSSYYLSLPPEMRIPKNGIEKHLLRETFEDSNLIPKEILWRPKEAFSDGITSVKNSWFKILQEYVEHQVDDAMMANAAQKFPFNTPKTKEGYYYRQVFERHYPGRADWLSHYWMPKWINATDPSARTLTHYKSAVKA

MOLT-4 [3] = experiment: Cytotoxicity against human ASNase-resistant MOLT4 cells assessed as cell viability after 48 hrs by MTS assay in absence of ASNase; format: functional, cell-based; summary of the method: as §1
MOLT-4 [4] = experiment: Cytotoxicity against human ASNase-resistant MOLT4 cells assessed as cell viability at >500 uM after 48 hrs by MTS assay in absence of ASNase
[5] = molecular target: T1, Asparagine synthetase [glutamine-hydrolyzing]; experiment: Inhibition of human recombinant ASNS expressed in Sf9 cells assessed as assessed as initial inhibition constant for ammonia dependent production of inorganic pyrophosphate by spectrophotometry analysis
Summary of the method: (§2)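 PPi formation was coupled to NADH loss at 340 nm over 20 min. Progress curves at fixed inhibitor levels were fitted, and Ki was taken from k versus [I] with Ka 0.1 mM. Duplicates.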

MOLT-4 [6] = experiment: Cytotoxicity against human ASNase-resistant MOLT4 cells assessed as cell viability at 250 uM after 48 hrs by MTS assay in presence of ASNase; format: functional, cell-based; summary of the method: as §1
MOLT-4 [7] = experiment: Cytotoxicity against human ASNase-resistant MOLT4 cells assessed as cell viability at 130 uM after 48 hrs by MTS assay in presence of ASNase; format: functional, cell-based; summary of the method: as §1
MOLT-4 [8] = experiment: Cytotoxicity against human ASNase-resistant MOLT4 cells assessed as cell viability at 0.13 mM after 48 hrs by MTS assay in absence of ASNase; format: functional, cell-based; summary of the method: as §1
[9] = molecular target: T1, Asparagine synthetase [glutamine-hydrolyzing]; experiment: Inhibition of human recombinant ASNS expressed in Sf9 cells assessed as assessed as overall inhibition constant for ammonia dependent production of inorganic pyrophosphate by spectrophotometry analysis; summary of the method: as §2
MOLT-4 [10] = experiment: Cytotoxicity against human ASNase-sensitive MOLT4 cells assessed as cell viability at 130 uM after 48 hrs by MTS assay; format: functional, cell-based
Summary of the method: (§3)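 The ASNase-sensitive MOLT-4S line was kept in RPMI 1640 with 10% heat-inactivated FBS and penicillin-streptomycin at 37°C, 5% CO2. They were incubated 48 h with 10-1000 µM compound and no ASNase. Viability was measured by MTS (OD 490) relative to t=0 cell number; mean ± SD of triplicates.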

MOLT-4 [11] = experiment: Cytotoxicity against human ASNase-sensitive MOLT4 cells assessed as cell viability at 250 to 500 uM after 48 hrs by MTS assay; format: functional, cell-based; summary of the method: as §3
[12] = molecular target: T1, Asparagine synthetase [glutamine-hydrolyzing]; experiment: Inhibition of human recombinant ASNS expressed in Sf9 cells assessed as overall inhibition constant for glutamine dependent production of inorganic pyrophosphate by spectrophotometry analysis
MOLT-4 [13] = experiment: Cytotoxicity against human ASNase-resistant MOLT4 cells assessed as cell viability at 0.06 mM after 48 hrs by MTS assay in presence of ASNase; format: functional, cell-based; summary of the method: as §1
MOLT-4 [14] = experiment: Cytotoxicity against human ASNase-resistant MOLT4 cells assessed as cell viability after 48 hrs by MTS assay in absence of ASNase relative to sulfoximine 1

Ki [2] [nM] | Ki [5] [nM] | Ki [9] [nM] | Ki [12] [nM] | SMILES | Activity (MOLT-4 [1]) | Activity (MOLT-4 [3]) | Activity (MOLT-4 [4]) | Activity (MOLT-4 [6]) | Activity (MOLT-4 [7]) | Activity (MOLT-4 [8]) | Activity (MOLT-4 [10]) | Activity (MOLT-4 [11]) | Activity (MOLT-4 [13]) | fold change (FC) (MOLT-4 [14])
490 | 450 | 33 | 8 | C[S+]([O-])(CCN)=NP(=O)(O)OC[C@H]1O[C@@H](n2cnc3c(N)ncnc32)[C@H](O)[C@@H]1O (mixture of isomers) | inactive | Dose-dependent effect | Active | Active | Active | Active | Active | Active | inactive | 7
4500 | 3040 | 310 | 840 | C[S+]([O-])(CCC(=O)O)=NP(=O)(O)OC[C@H]1O[C@@H](n2cnc3c(N)ncnc32)[C@H](O)[C@@H]1O (mixture of isomers) | – | – | – | – | – | – | – | – | – | –
1000 | 280 | 2.5 | 24 | C[S+]([O-])(C[C@H](N)C(=O)O)=NP(=O)(O)OC[C@H]1O[C@@H](n2cnc3c(N)ncnc32)[C@H](O)[C@@H]1O (mixture of isomers) | – | – | – | – | – | – | – | – | – | –

From ChEMBL document CHEMBL2150922, “A sulfoximine-based inhibitor of human asparagine synthetase kills L-asparaginase-resistant leukemia cells” (Bioorg Med Chem, 2012)
